Assay results reported in ChEMBL document CHEMBL4699617, “Rational Design of Right-Handed Heterogeneous Peptidomimetics as Inhibitors of Protein-Protein Interactions” (J Med Chem, 2020).
The source made the active and inactive calls. No cut-off for these calls is given here.

Legend:
[1] = target: T1, E3 ubiquitin-protein ligase Mdm2 (Homo sapiens, UniProt Q00987); test: Inhibition of MDM2 in human U2OS cells assessed as increase in p53 expression at 30 uM incubated for 16 hrs by Western blot analysis; type: cell-based
How it was run: (§1)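 U2OS osteosarcoma cells carrying endogenous wild-type p53, treated at 30 μM for 16 h. Cells lysed in Tris-HCl pH 8.0/150 mM NaCl/0.5% NP-40 with PMSF and protease inhibitors, spun 14,000g, 10 min, 4 °C. Supernatant boiled in Laemmli buffer, run on SDS-PAGE and immunoblotted for p53 pathway markers.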
Target sequence in this assay (Q00987 whole entry, looked up): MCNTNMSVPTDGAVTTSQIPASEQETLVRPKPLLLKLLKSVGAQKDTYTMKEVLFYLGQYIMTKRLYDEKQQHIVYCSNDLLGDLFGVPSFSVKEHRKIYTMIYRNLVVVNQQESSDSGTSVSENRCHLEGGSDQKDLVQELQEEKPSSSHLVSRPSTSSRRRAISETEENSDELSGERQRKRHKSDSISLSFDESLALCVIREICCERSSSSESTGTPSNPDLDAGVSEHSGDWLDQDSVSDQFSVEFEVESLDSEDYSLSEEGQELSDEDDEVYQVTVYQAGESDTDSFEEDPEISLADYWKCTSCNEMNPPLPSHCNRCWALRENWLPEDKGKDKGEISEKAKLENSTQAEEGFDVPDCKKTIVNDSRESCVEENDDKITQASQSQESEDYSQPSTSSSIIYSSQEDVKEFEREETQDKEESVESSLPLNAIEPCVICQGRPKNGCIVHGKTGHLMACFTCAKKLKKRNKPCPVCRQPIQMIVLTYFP

[2] = target: T1, E3 ubiquitin-protein ligase Mdm2; test: Inhibition of MDM2 in human U2OS cells assessed as increase in MDM2 expression at 30 uM incubated for 16 hrs by Western blot analysis; type: cell-based; how it was run: as §1
Target sequence in this assay (Q00987 whole entry, looked up): as above

[3] = target: T1, E3 ubiquitin-protein ligase Mdm2; test: Binding affinity to human recombinant MDM2 (1 to 150 residue) expressed in Escherichia coli using presence of FITC-labelled compound by fluorescence polarization assay
Target sequence in this assay (Q00987 whole entry): as the sequence (Q00987 whole entry, looked up) above

[4] = target: T1, E3 ubiquitin-protein ligase Mdm2; test: Inhibition of MDM2 in human U2OS cells assessed as increase in p21 expression at 30 uM incubated for 16 hrs by Western blot analysis; type: cell-based; how it was run: as §1
Target sequence in this assay (Q00987 whole entry, looked up): as above

| p53 expression increase (activity call) [1] | Increase in MDM2 expression (active/inactive) [2] | IC50 [3] [µM] | p21 expression increase (active/inactive call) [4] | Structure (SMILES) |
| --- | --- | --- | --- | --- |
| Active | Active | 9.4 | Active | CC(C)C[C@H](NC(=O)CN(C[C@@H]1CCCCNC(=O)CC[C@H](NC(=O)CN(C[C@H](Cc2ccccc2)NC(=O)[C@@H](NC(=O)CCc2ccccc2)[C@@H](C)O)S(C)(=O)=O)C(=O)N[C@@H](Cc2ccc(O)cc2)CN(S(=O)(=O)c2ccc3ccccc3c2)CC(=O)N[C@@H](C)C(=O)N1)S(=O)(=O)CC(C)C)C(=O)N[C@@H](CO)CN(CC(=O)N[C@@H](C)C(N)=O)S(C)(=O)=O |
| Active | Active |  | Active | CC(=O)N[C@H](C(=O)N[C@@H](Cc1c[nH]c2ccccc12)CN(CC(=O)N[C@H]1CCC(=O)NCCCC[C@@H](CN(CC(=O)N[C@@H](CC(C)C)C(=O)N[C@@H](CO)CN(CC(=O)N[C@@H](C)C(N)=O)S(C)(=O)=O)S(=O)(=O)CC(C)C)NC(=O)[C@H](C)NC(=O)CN(S(=O)(=O)c2ccc3ccccc3c2)C[C@H](Cc2ccc(O)cc2)NC1=O)S(C)(=O)=O)[C@@H](C)O |
| Active | Active | 9 | Active | CC(=O)N[C@H](C(=O)N[C@@H](Cc1ccccc1)CN(CC(=O)N[C@H]1CCC(=O)NCCCC[C@@H](CN(CC(=O)N[C@@H](CC(C)C)C(=O)N[C@@H](CO)CN(CC(=O)N[C@@H](C)C(N)=O)S(C)(=O)=O)S(C)(=O)=O)NC(=O)[C@H](C)NC(=O)CN(S(=O)(=O)c2ccc3ccccc3c2)C[C@H](Cc2ccc(O)cc2)NC1=O)S(C)(=O)=O)[C@@H](C)O |
| Active | Active | 11.7 | Active | CC(=O)N[C@H](C(=O)N[C@@H](Cc1ccccc1)CN(CC(=O)N[C@H]1CCC(=O)NCCCC[C@@H](CN(CC(=O)N[C@@H](CC(C)C)C(=O)N[C@@H](CO)CN(CC(=O)N[C@@H](C)C(N)=O)S(C)(=O)=O)S(=O)(=O)CC(C)C)NC(=O)[C@H](C)NC(=O)CN(S(=O)(=O)c2ccc3ccccc3c2)C[C@H](Cc2ccc(O)cc2)NC1=O)S(C)(=O)=O)[C@@H](C)O |
